Results published in ChEMBL document CHEMBL5532751, “Identification of chalcone analogues as anti-inflammatory agents through the regulation of NF-κB and JNK activation” (RSC Med Chem, 2024).
Activity calls are given as the source filed them. No cut-off for these calls is given here.

What was measured:
RAW264.7 [1] = assay: Antiinflammatory activity in LPS-induced mouse RAW264.7 cells assessed as inhibition of NO production at 20 uM preincubated for 2 hrs followed by LPS stimulation for 24 hrs by Griess reagent based assay; type: functional, cell-based; conditions: time 26.0 hrs
Outline: (§1)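 Cells at 100 000 per well, grown 36 h in DMEM with 10% heat-inactivated FBS at 37 °C, 5% CO2. Pretreated 2 h with compound (20 μM in the screen), then LPS 1 μg mL−1 for 24 h. Supernatant mixed with Griess reagent, absorbance read at 540 nm, nitrite read from a sodium nitrite standard curve. Expressed as % of LPS control; ≥3 independent experiments, each in triplicate.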

RAW264.7 [2] = assay: Antiinflammatory activity in LPS-induced mouse RAW264.7 cells assessed as reduction in NO production at 20 uM preincubated for 2 hrs followed by LPS stimulation for 24 hrs by Griess reagent based assay; type: functional, cell-based; conditions: time 26.0 hrs; outline: as §1
RAW264.7 [3] = assay: Cytotoxicity against mouse RAW264.7 cells assessed as cell survival at 20 uM incubated for 4 hrs by CCK-8 method; type: toxicity, cell-based; conditions: raw264.7, 4 h
Outline: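 RAW 264.7 cells seeded at 20 000 per well, grown 24 h at 37 °C, exposed to compound for 4 h. CCK-8 (WST-8) reagent then added for 50 min at 37 °C, absorbance read at 450 nm. Survival = (test − blank)/(untreated medium control − blank) × 100%, blank being medium without cells.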

RAW264.7 [4] = assay: Inhibition of ROS production in LPS-induced mouse RAW264.7 cells preincubated for 2 hrs followed by LPS stimulation for 24 hrs by Real-time single cell multi-mode analyzer; type: functional, cell-based; conditions: dose 10-40 µM, time 26.0 hrs
Outline: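 Cells on confocal dishes at 100 000 per well for 36 h, pretreated 2 h with compound at 10, 20 or 40 μM, then LPS 1 μg mL−1 for 24 h. Loaded with 50 μM H2DCFDA in PBS for 30 min in the dark. ROS read per cell on a real-time single-cell multi-mode analyzer. Mean ± SD.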

RAW264.7 [5] = assay: Antiinflammatory activity in LPS-induced mouse RAW264.7 cells assessed as inhibition of IL-1beta release preincubated for 2 hrs followed by LPS stimulation for 24 hrs by ELISA method; type: functional, cell-based; conditions: for Activity: dose 2.5-40 µM, time 26.0 hrs
Outline: (§2)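 RAW264.7 macrophages pretreated 2 h with compound at 2.5, 5, 10, 20 and 40 μM, then LPS 1 μg mL−1 for 24 h. Cytokine in supernatant measured with commercial ELISA kits per the manufacturers' protocols. IC50 derived from the dose series. Mean ± SD.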

RAW264.7 [6] = assay: Antiinflammatory activity in LPS-induced mouse RAW264.7 cells assessed as downregulation of TNF-alpha mRNA expression level preincubated for 2 hrs followed by LPS stimulation for 6 hrs by RT-qPCR analysis; type: functional, cell-based; conditions: dose 5-20 µM, time 8.0 hrs
Outline: (§3)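 RAW264.7 cells pretreated 2 h with compound at 5, 10 or 20 μM or vehicle, then LPS 1 μg mL−1 for 6 h. Total RNA extracted and target mRNAs quantified by RT-qPCR, normalized to β-actin mRNA. Mean ± SD of three independent experiments.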

RAW264.7 [7] = assay: Antiinflammatory activity in LPS-induced mouse RAW264.7 cells assessed as decrease in COX-2 protein level at 10 to 40 uM preincubated for 2 hrs followed by LPS stimulation for 24 hrs by Western blot analysis; type: functional, cell-based; conditions: dose 10-40 µM, time 26.0 hrs
Outline: (§4)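 RAW264.7 cells given compound at 10, 20 or 40 μM, then LPS (1 μg mL−1). Lysis in 1% Triton X-100 buffer with phosphatase and protease inhibitors, 30 min on ice. Protein quantified by BCA, run on 10% SDS-PAGE, transferred to PVDF. Primary antibody overnight at 4 °C, HRP secondary 2 h at room temperature, ECL detection. β-Actin as loading control. Mean ± SD, n = 3.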

RAW264.7 [8] = assay: Antiinflammatory activity in LPS-induced mouse RAW264.7 cells assessed as inhibition of IL-6 release preincubated for 2 hrs followed by LPS stimulation for 24 hrs by ELISA method; type: functional, cell-based; conditions: for Activity: dose 2.5-40 µM, time 26.0 hrs; outline: as §2
RAW264.7 [9] = assay: Antiinflammatory activity in LPS-induced mouse RAW264.7 cells assessed as downregulation of IL-6 mRNA expression level preincubated for 2 hrs followed by LPS stimulation for 6 hrs by RT-qPCR analysis; type: functional, cell-based; conditions: dose 5-20 µM, time 8.0 hrs; outline: as §3
RAW264.7 [10] = assay: Antiinflammatory activity in LPS-induced mouse RAW264.7 cells assessed as downregulation of IL-1beta mRNA expression level preincubated for 2 hrs followed by LPS stimulation for 6 hrs by RT-qPCR analysis; type: functional, cell-based; conditions: dose 5-20 µM, time 8.0 hrs; outline: as §3
RAW264.7 [11] = assay: Antiinflammatory activity in LPS-induced mouse RAW264.7 cells assessed as decrease in iNOS protein level at 10 to 40 uM preincubated for 2 hrs followed by LPS stimulation for 24 hrs by Western blot analysis; type: functional, cell-based; conditions: dose 10-40 µM, time 26.0 hrs; outline: as §4
RAW264.7 [12] = assay: Antiinflammatory activity in LPS-induced mouse RAW264.7 cells assessed as downregulation of COX-2 mRNA expression level preincubated for 2 hrs followed by LPS stimulation for 6 hrs by RT-qPCR analysis; type: functional, cell-based; conditions: dose 5-20 µM, time 8.0 hrs; outline: as §3
RAW264.7 [13] = assay: Antiinflammatory activity in LPS-induced mouse RAW264.7 cells assessed as inhibition of NO production preincubated for 2 hrs followed by LPS stimulation for 24 hrs by Griess reagent based assay; type: functional, cell-based; outline: as §1
RAW264.7 [14] = assay: Inhibition of JNK signaling activation in LPS-induced mouse RAW264.7 cells assessed as downregulation of JNK phosphorylation preincubated for 2 hrs followed by LPS addition for 2 hrs by Western blot analysis; type: cell-based; conditions: dose 10-40 µM, time 4.0 hrs
Outline: (§5)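 RAW264.7 macrophages pretreated 2 h with vehicle (DMSO) or compound at 10, 20 or 40 μM, then LPS 1 μg mL−1 for 2 h. p-p65 and p-JNK detected by Western blot, normalized to β-actin and to total p65 or JNK. Optical density expressed as % of control; mean ± SEM of at least three independent experiments.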

RAW264.7 [15] = assay: Antiinflammatory activity in LPS-induced mouse RAW264.7 cells assessed as inhibition of PGE2 production preincubated for 2 hrs followed by LPS stimulation for 24 hrs by ELISA method; type: functional, cell-based
RAW264.7 [16] = assay: Antiinflammatory activity in LPS-induced mouse RAW264.7 cells assessed as downregulation of iNOS mRNA expression level preincubated for 2 hrs followed by LPS stimulation for 6 hrs by RT-qPCR analysis; type: functional, cell-based; conditions: dose 5-20 µM, time 8.0 hrs; outline: as §3
RAW264.7 [17] = assay: Antiinflammatory activity in LPS-induced mouse RAW264.7 cells assessed as inhibition of iNOS activity preincubated for 2 hrs followed by LPS stimulation for 24 hrs by ELISA method; type: functional, cell-based
RAW264.7 [18] = assay: Antiinflammatory activity in LPS-induced mouse RAW264.7 cells assessed as inhibition of TNF-alpha release preincubated for 2 hrs followed by LPS stimulation for 24 hrs by ELISA method; type: functional, cell-based; conditions: for Activity: dose 2.5-40 µM, time 26.0 hrs; outline: as §2
RAW264.7 [19] = assay: Inhibition of NF-kB signaling activation in LPS-induced mouse RAW264.7 cells assessed as downregulation of p65 phosphorylation preincubated for 2 hrs followed by LPS addition for 2 hrs by Western blot analysis; type: cell-based; conditions: dose 10-40 µM, time 4.0 hrs; outline: as §5

IC50 (RAW264.7 [5]) [µM]	IC50 (RAW264.7 [8]) [µM]	IC50 (RAW264.7 [15]) [µM]	IC50 (RAW264.7 [17]) [µM]	IC50 (RAW264.7 [18]) [µM]	SMILES	Activity (RAW264.7 [1])	Activity (RAW264.7 [3])	Activity (RAW264.7 [5])	Activity (RAW264.7 [6])	Activity (RAW264.7 [7])	Activity (RAW264.7 [8])	Activity (RAW264.7 [9])	Activity (RAW264.7 [10])	Activity (RAW264.7 [11])	Activity (RAW264.7 [12])	inhibition (RAW264.7 [14])	Activity (RAW264.7 [16])	Activity (RAW264.7 [18])	inhibition (RAW264.7 [19])	further results
					COc1ccc(C(=O)CCc2ccc(OC)c(OC)c2)cc1	inactive														
					COc1ccc(CCC(=O)c2ccc(O)cc2)c(OC)c1															inhibition (RAW264.7 [1]): inactive
10	8.4	9.5	11.9	7.1	COc1ccc(/C=C/C(=O)c2cc(OC)c(OC)c(OC)c2)cc1OC		Non-Toxic	Dose-Dependent Effect	Dose-Dependent Effect	Active	Dose-Dependent Effect	Dose-Dependent Effect	Dose-Dependent Effect	Active	Dose-Dependent Effect	Dose-Dependent Effect	Dose-Dependent Effect	Dose-Dependent Effect	Dose-Dependent Effect	Activity (RAW264.7 [2]): Active; inhibition (RAW264.7 [4]): Dose-Dependent Effect; IC50 (RAW264.7 [13]): 7.6 µM; Activity (RAW264.7 [13]; dose 2.5-40 µM, time 26.0 hrs): Dose-Dependent Effect
12.3	2.1	4	4.6	7.9	COc1ccc(C(=O)/C=C/c2cc(OC)c(OC)c(OC)c2)cc1OC		Non-Toxic	Dose-Dependent Effect	Dose-Dependent Effect	Active	Dose-Dependent Effect	Dose-Dependent Effect	Dose-Dependent Effect	Active	Dose-Dependent Effect	Dose-Dependent Effect	Dose-Dependent Effect	Dose-Dependent Effect	Dose-Dependent Effect	
					COc1cc(CCC(=O)c2ccc(F)c(C)c2)cc(OC)c1OC	inactive														
